Drawing on ChEMBL document CHEMBL2010803, “Novel NSAID 1-acyl-4-cycloalkyl/arylsemicarbazides and 1-acyl-5-benzyloxy/hydroxy carbamoylcarbazides as potential anticancer agents and antioxidants” (Eur J Med Chem, 2012), this text covers inhibition, IC50 and Activity for five compounds.

The subject of assay [1] is Respiratory syncytial virus. Put plainly: Antiviral activity against RSV infected in human cervix carcinoma cells assessed as inhibition of virus-induced cytopathic effect at 0.32 to 100 uM. In kind it is functional, organism-based. The procedure, abridged: (§1)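 Confluent cell cultures were infected with 100 CCID50 of virus in the presence of test compound at 100, 40, 8, 1.6 and 0.32 μM. Cytopathic effect was scored once it was complete in untreated infected controls.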

The test system of assay [2] is Coxsackievirus B4. Nature of the assay: Antiviral activity against Coxsackievirus B4 infected in human cervix carcinoma cells assessed as inhibition of virus-induced cytopathic effect at 0.32 to 100 uM. In kind it is functional, organism-based. The procedure, abridged: as §1
For assay [3], the system named is L1210. Nature of the assay: Cytostatic activity against mouse L1210 cells after 2 days by coulter counter analysis. It is filed as functional, cell-based. To be noted: L1210, 48 h. The gist of the method:
(§2)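 300,000–500,000 cells/ml mixed 1:1 with compound dilutions and incubated at 37 °C for 2 days (L1210) or 3 days (CEM, HeLa). Cell number counted with a Coulter counter; HeLa trypsinized before counting.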

Assay [4] deals with CCRF-CEM. Nature of the assay: Cytostatic activity against human CEM cells after 3 days by coulter counter analysis. It is filed as functional, cell-based. As to conditions: 72 h. The gist of the method: as §2
The subject of assay [5] is HCT-116. Nature of the assay: Cytostatic activity against human HCT116 cells after 72 hrs by MTT assay. It is filed as functional, cell-based. To be noted: HCT-116, 72 h. The gist of the method: (§3)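 Monolayers in DMEM with 10% FBS, 2 mM L-glutamine and penicillin/streptomycin, 37 °C, 5% CO2. Seeded at 1–3 × 10^4 cells/ml, then compound added in tenfold dilutions (10⁻⁸–10⁻⁴ M) for 72 h. MTT read at 570 nm; percent growth taken against time-zero and untreated controls. IC50 by linear regression; quadruplicate, at least two experiments.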
A general note: Formazan colour is commonly taken as a measure of viable cells.

For assay [6], the system named is MCF7. Put plainly: Cytostatic activity against human MCF7 cells after 72 hrs by MTT assay. In kind it is functional, cell-based. To be noted: MCF7, 72 h. The procedure, abridged: as §3
Assay [7] relates to NCI-H460. Nature of the assay: Cytostatic activity against human NCI-H460 cells after 72 hrs by MTT assay. In kind it is functional, cell-based. As to conditions: NCI-H460, 72 h. The gist of the method: as §3
Assay [8] has as its system HaCaT. Nature of the assay: Cytostatic activity against human HaCaT cells after 72 hrs by MTT assay. It is filed as ADME, cell-based. The procedure, abridged: as §3
In assay [9] the test system is Human alphaherpesvirus 1. Put plainly: Antiviral activity against HSV1 KOS infected in human lung fibroblast assessed as inhibition of virus-induced cytopathic effect at 0.32 to 100 uM. It is filed as functional, organism-based. The gist of the method:
as §1

In assay [10] the test system is Human alphaherpesvirus 2. Nature of the assay: Antiviral activity against HSV2 G infected in human lung fibroblast assessed as inhibition of virus-induced cytopathic effect at 0.32 to 100 uM. In kind it is functional, organism-based. To be noted: strain G. The procedure, abridged: as §1
(In general: Cytopathic effects are the visible damage that an infection or toxin causes in cultured cells.)

The subject of assay [11] is Vaccinia virus. Put plainly: Antiviral activity against Vaccinia virus infected in human lung fibroblast assessed as inhibition of virus-induced cytopathic effect at 0.32 to 100 uM. In kind it is functional, organism-based. To be noted: Orthopoxvirus vaccinia.
Assay [12] deals with Vesicular stomatitis virus. Nature of the assay: Antiviral activity against VSV infected in human lung fibroblast assessed as inhibition of virus-induced cytopathic effect at 0.32 to 100 uM. In kind it is functional, organism-based.
For assay [13], the system named is Human respirovirus 3. Nature of the assay: Antiviral activity against Parainfluenza virus 3 infected in african green monkey Vero cells assessed as inhibition of virus-induced cytopathic effect at 0.32 to 100 uM. In kind it is functional, organism-based. The procedure, abridged: as §1
The subject of assay [14] is Mammalian orthoreovirus 1. Put plainly: Antiviral activity against Reovirus-1 infected in african green monkey Vero cells assessed as inhibition of virus-induced cytopathic effect at 0.32 to 100 uM. It is filed as functional, organism-based. The gist of the method: as §1
Assay [15] concerns Sindbis virus. Nature of the assay: Antiviral activity against Sindbis virus infected in african green monkey Vero cells assessed as inhibition of virus-induced cytopathic effect at 0.32 to 100 uM. It is filed as functional, organism-based. The procedure, abridged:
as §1

Assay [16] has as its system Coxsackievirus B4. Nature of the assay: Antiviral activity against Coxsackievirus B4 infected in african green monkey Vero cells assessed as inhibition of virus-induced cytopathic effect at 0.32 to 100 uM. In kind it is functional, organism-based. The gist of the method: as §1
Assay [17] deals with Punta Toro virus. Nature of the assay: Antiviral activity against Punta Toro virus infected in african green monkey Vero cells assessed as inhibition of virus-induced cytopathic effect at 0.32 to 100 uM. It is filed as functional, organism-based. The procedure, abridged: as §1
The test system of assay [18] is Vesicular stomatitis virus. Put plainly: Antiviral activity against Vesicular stomatitis virus infected in human cervix carcinoma cells assessed as inhibition of virus-induced cytopathic effect at 0.32 to 100 uM. It is filed as functional, organism-based. The gist of the method: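 Confluent human cervix carcinoma (HeLa) cultures received 100 CCID50 of VSV together with the compound at 100, 40, 8, 1.6 or 0.32 μM. Cytopathicity was read at the point of full CPE in infected, untreated control wells.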

Assay [19] relates to Felid alphaherpesvirus 1. Put plainly: Antiviral activity against Feline herpesvirus infected in feline CRFK cells assessed as inhibition of virus-induced cytopathic effect at 0.32 to 100 uM. In kind it is functional, organism-based. The procedure, abridged:
as §1

Assay [20] deals with Feline coronavirus. Nature of the assay: Antiviral activity against Feline coronavirus infected in feline CRFK cells assessed as inhibition of virus-induced cytopathic effect at 0.32 to 100 uM. In kind it is functional, organism-based. The gist of the method: as §1
Assay [21] concerns Influenza A virus. Nature of the assay: Antiviral activity against Influenza A virus H1N1 infected in MDCK cells assessed as inhibition of virus-induced cytopathic effect at 0.32 to 100 uM. It is filed as functional, organism-based. The procedure, abridged: (§4)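 Confluent MDCK monolayers were infected in the presence of the compound at 100, 40, 8, 1.6 and 0.32 μM. Viral cytopathicity was scored once it was complete in untreated infected control cultures.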

In assay [22] the test system is Influenza A virus. Nature of the assay: Antiviral activity against Influenza A virus H3N2 infected in MDCK cells assessed as inhibition of virus-induced cytopathic effect at 0.32 to 100 uM. In kind it is functional, organism-based. The gist of the method:
as §4

Assay [23] relates to Influenza B virus. Nature of the assay: Antiviral activity against Influenza B virus infected in MDCK cells assessed as inhibition of virus-induced cytopathic effect at 0.32 to 100 uM. In kind it is functional, organism-based. The procedure, abridged:
as §4

Assay [24] has as its system Human immunodeficiency virus 1. Nature of the assay: Antiviral activity against HIV1 3B infected in human CEM cells assessed as inhibition of virus-induced CEM giant cell formation at 0.32 to 100 uM after 4 days. It is filed as functional, organism-based. As to conditions: CCRF-CEM. The gist of the method: (§5)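 CEM cells (~3 × 10^5 cells/cm³) exposed to 100 CCID50/ml of virus and seeded into wells holding compound dilutions. Incubated 4 days at 37 °C, then giant cell formation examined microscopically.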

In assay [25] the test system is Human immunodeficiency virus 2. Put plainly: Antiviral activity against HIV2 ROD infected in human CEM cells assessed as inhibition of virus-induced CEM giant cell formation at 0.32 to 100 uM after 4 days. It is filed as functional, organism-based. As to conditions: ISOLATE ROD, CCRF-CEM. The procedure, abridged: as §5
Assay [26] relates to Radical scavenging activity. Nature of the assay: Antioxidant activity assessed as DPPH free radical scavenging activity at 100 uM after 20 mins by spectrophotometric analysis. In kind it is functional. The procedure, abridged: (§6)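 0.05 mM DPPH in absolute ethanol mixed with an equal volume of compound in DMSO (final 100 μM). Shaken and left 20 or 60 min, then absorbance read at 517 nm and percent activity calculated. Three replicates, averaged.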
On the technique in general: The DPPH test is a chemical assay of radical scavenging.

In assay [27] the test system is Radical scavenging activity. Nature of the assay: Antioxidant activity assessed as DPPH free radical scavenging activity at 100 uM after 60 mins by spectrophotometric analysis. It is filed as functional. The procedure, abridged: as §6
Assay [28] in a line: Antioxidant activity assessed as inhibition of AAPH-induced linoleic acid lipid peroxidation by measuring conjugated diene hydroperoxide level. It is filed as functional. Set-up: concentration or dose not given beside the values. To be noted: dose or concentration not given here. The procedure, abridged:
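Linoleic acid sodium salt (10 μL of 16 mM) in 0.05 M phosphate buffer pH 7.4 at 37 °C. Oxidation started under air with 50 μL of 40 mM AAPH. Conjugated diene hydroperoxide formation followed as absorbance rise at 234 nm; control contains the same DMSO level. At least triplicate.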

The subject of assay [29] is Glycine max. Nature of the assay: Inhibition of soybean LOX assessed as conversion of sodium linoleate to 13- hydroperoxylinoleic acid at 100 uM.
Assay [30] concerns HeLa. Put plainly: Cytostatic activity against human HeLa cells after 3 days by coulter counter analysis. It is filed as functional, cell-based. To be noted: 72 h. The gist of the method:
as §2

The source made the active and inactive calls. No cut-off for these calls is given here.

By inhibition is commonly meant the percentage by which the read-out fell short of the control. As usually defined, the IC50 is the concentration needed to halve the response being measured. Take `CC(C(=O)NNC(=O)NCC1CCCCC1)c1cccc(Oc2ccccc2)c1` (configuration not stated): the inhibition entry in [1], in [2], in assay [9], in assay [10], in assay [11] and in assay [12] was “inactive” throughout. Besides, the inhibition entry in assay [13], in assay [14], in assay [15], in assay [16], in [17] and in assay [18] was “inactive” in each case. For the same compound, the inhibition entry in assay [19], in assay [20], in [21], in assay [22], in assay [23] and in assay [24] was “inactive” each time. In [25], the inhibition result is “inactive”. The IC50 in assay [3] stood at 22 µM; in assay [4], 24 µM; in [5], 15 µM; in [6], 13 µM; in [7], 19 µM; in assay [8] it was 20 µM. The values for the Activity in assay [26] and in assay [27] were 18% and 21%, respectively. The results for the inhibition in assay [28] and in [29] were 64% and 12%, respectively.

Regarding `CC(C)Cc1ccc(C(C)C(=O)NNC(=O)NC2CCCCC2)cc1` (configuration not stated), the inhibition result in assay [1], in [2], in assay [9], in assay [10], in assay [11] and in [12] was “inactive” in each case. Moreover, the inhibition result in assay [13], in [14], in assay [15], in [16], in assay [17] and in [18] was “inactive” in each case. For the same compound, the inhibition result in assay [19], in [20], in assay [21], in assay [22], in assay [23] and in assay [24] was “inactive” in each case. Moreover, the inhibition result in [25] and in [29] was “inactive” throughout. Moreover, the IC50 amounted to 30 µM in [3]; 53 µM in assay [4]; 69 µM in [30]; 28 µM in [5]; 19 µM in [6]; 35 µM in assay [7]. Besides, the result in [26] and in assay [27] was inactive. The inhibition in assay [28] turned out to be 33%.

On to `CC(C)Cc1ccc(C(C)C(=O)NNC(=O)NCc2ccccc2)cc1` (configuration not stated), for which the inhibition result in assay [1], in assay [2], in assay [9], in assay [10], in [11] and in assay [12] was “inactive” in each case. The inhibition entry in assay [13], in assay [14], in assay [15], in assay [16], in assay [17] and in assay [18] was “inactive” throughout. For the same compound, the inhibition entry in assay [19], in [20], in assay [21], in [22], in assay [23] and in assay [24] was “inactive” each time. Also, the inhibition result in assay [25] and in [29] was “inactive” in each case. In addition, the IC50 amounted to 110 µM in assay [3]; 74 µM in assay [4]; 173 µM in assay [30]; 34 µM in assay [5]; 29 µM in assay [6]; 59 µM in assay [7]. Moreover, the result in assay [26] and in [27] was inactive. Further, the inhibition in assay [28] turned out to be 12%.

Compound `O=c1[nH]cc(F)c(=O)[nH]1` [FLUOROURACIL] showed an IC50 in assay [8] of 0.3 µM.

Consider `CC(C(=O)NNC(=O)NOCc1ccccc1)c1cccc(Oc2ccccc2)c1` (configuration not stated), for which the inhibition result in assay [1], in [2], in [9], in assay [10], in assay [11] and in assay [12] was “inactive” each time. The inhibition result in assay [13], in [14], in assay [15], in assay [16], in assay [17] and in assay [18] was “inactive” each time. The inhibition result in assay [19], in assay [20], in [21], in assay [22], in assay [23] and in assay [24] was “inactive” throughout. In addition, the inhibition result in assay [25] was “inactive”. Also, the IC50 in assay [3] is 84 µM; in [4], 91 µM; in assay [30], 76 µM; in assay [5] it was 76 µM; in assay [6], 81 µM; in [7], more than 100 µM. The result in [26] and in assay [27] was inactive. In addition, the inhibition in [28] was determined as 8%; in assay [29] it was 6%.
